We go through 2 compounds from ChEMBL document CHEMBL1149629 (Bioorg Med Chem, 2007).

Calls of active or inactive are those of the source. The rule behind the calls is not given here.

The species named for test [1] is Homo sapiens. The experiment in a line: Inhibition of CK1 at 1 uM. An outline of the steps:
(§1)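 Single-concentration (1 µM) inhibition profiling carried out through a commercial kinase profiler screening service.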

The subject of the next test is HT-29. The experiment in a line: Antiproliferative activity against human HT29 cells […] by microculture tetrazolium assay. The test is classed as functional, cell-based. In a few lines: (§2)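 Tumor cells (ATCC) grown in RPMI 1640 with 10% fetal calf serum, 2 mM L-glutamine, penicillin/streptomycin, 10 mM HEPES pH 7.4. Continuous exposure to graded concentrations for four doubling times, then MTT added and incubated 4 h at 37 °C. Formazan dissolved in DMSO, optical density read. IC50 = concentration reducing OD by 50% versus untreated controls.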

Test [2] is filed under the species Homo sapiens. The experiment in a line: Inhibition of FGFR3 at 1 uM. An outline of the steps:
as §1

The species entered for test [3] is Homo sapiens. The experiment in a line: Binding affinity to DNA assessed as melting temperature.
The species named for test [4] is Homo sapiens. The experiment in a line: Inhibition of PKA at 1 uM. An outline of the steps:
as §1

A further test concerns A549. Kind of test: Antiproliferative activity against human A549 cells […] by microculture tetrazolium assay. It is filed as functional, cell-based. In a few lines: as §2
Test [5] addresses T1, DNA topoisomerase 1 (Homo sapiens) (UniProt P11387).
T1 sequence (whole entry): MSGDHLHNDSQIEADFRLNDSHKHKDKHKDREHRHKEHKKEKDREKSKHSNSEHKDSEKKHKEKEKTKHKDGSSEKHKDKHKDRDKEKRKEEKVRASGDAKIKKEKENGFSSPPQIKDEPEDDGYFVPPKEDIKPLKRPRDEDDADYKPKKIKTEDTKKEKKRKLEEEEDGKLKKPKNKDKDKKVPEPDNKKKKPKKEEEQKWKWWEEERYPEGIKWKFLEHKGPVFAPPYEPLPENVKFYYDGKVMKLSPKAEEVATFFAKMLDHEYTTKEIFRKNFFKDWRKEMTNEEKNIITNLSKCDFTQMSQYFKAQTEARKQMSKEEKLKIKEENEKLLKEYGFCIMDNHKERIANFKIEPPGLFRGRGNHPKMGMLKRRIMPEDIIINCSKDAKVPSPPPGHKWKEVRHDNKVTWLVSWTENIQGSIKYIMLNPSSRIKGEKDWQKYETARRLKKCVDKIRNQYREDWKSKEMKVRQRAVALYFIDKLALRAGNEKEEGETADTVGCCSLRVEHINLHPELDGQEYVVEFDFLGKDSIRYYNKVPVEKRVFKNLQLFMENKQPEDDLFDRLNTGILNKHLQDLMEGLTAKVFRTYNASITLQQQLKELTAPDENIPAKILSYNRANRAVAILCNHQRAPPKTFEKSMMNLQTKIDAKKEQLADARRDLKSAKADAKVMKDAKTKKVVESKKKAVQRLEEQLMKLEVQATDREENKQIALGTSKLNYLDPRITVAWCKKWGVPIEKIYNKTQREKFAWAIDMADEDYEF
The experiment in a line: Inhibition of topoisomerase 1.

Test [6] addresses Tyrosine-protein kinase Lck (Homo sapiens) (UniProt P06239). Kind of test: Inhibition of LCK at 1 uM. In a few lines: as §1
The target of test [7] is T2, Serine/threonine-protein kinase Chk1 (Homo sapiens) (UniProt O14757).
T2 sequence (whole entry): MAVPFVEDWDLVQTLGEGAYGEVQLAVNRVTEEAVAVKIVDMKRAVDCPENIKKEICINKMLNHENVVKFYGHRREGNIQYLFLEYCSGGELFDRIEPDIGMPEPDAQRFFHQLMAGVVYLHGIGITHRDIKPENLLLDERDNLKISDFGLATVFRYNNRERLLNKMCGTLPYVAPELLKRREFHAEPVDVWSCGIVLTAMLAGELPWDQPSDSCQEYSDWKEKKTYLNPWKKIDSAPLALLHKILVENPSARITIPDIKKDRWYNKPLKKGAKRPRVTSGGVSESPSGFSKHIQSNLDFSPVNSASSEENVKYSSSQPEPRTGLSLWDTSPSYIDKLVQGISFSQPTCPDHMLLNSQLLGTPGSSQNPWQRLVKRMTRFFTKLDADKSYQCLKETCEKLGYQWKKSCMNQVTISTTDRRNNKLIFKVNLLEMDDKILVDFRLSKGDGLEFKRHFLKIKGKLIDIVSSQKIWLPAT
The experiment in a line: Inhibition of human Chk1 at 10 uM. In a few lines:
(§3)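 Chk1 from a commercial source or purified as GST–Chk1 from baculovirus-infected Sf9 cells. Assay based on a published method. Percent inhibition determined at 10 µM; IC50 determined for selected compounds.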

The target in test [8] is MAP kinase-activated protein kinase 2 (Homo sapiens) (UniProt P49137). The experiment in a line: Inhibition of MAPKAPK2 at 1 uM. In a few lines: as §1
Test [9] deals with Protein kinase C alpha type (Homo sapiens) (UniProt P17252). Kind of test: Inhibition of PKCalpha at 1 uM. An outline of the steps: as §1
The target in test [10] is T3, Protein kinase C epsilon type (Homo sapiens) (UniProt Q02156).
T3 sequence (whole entry): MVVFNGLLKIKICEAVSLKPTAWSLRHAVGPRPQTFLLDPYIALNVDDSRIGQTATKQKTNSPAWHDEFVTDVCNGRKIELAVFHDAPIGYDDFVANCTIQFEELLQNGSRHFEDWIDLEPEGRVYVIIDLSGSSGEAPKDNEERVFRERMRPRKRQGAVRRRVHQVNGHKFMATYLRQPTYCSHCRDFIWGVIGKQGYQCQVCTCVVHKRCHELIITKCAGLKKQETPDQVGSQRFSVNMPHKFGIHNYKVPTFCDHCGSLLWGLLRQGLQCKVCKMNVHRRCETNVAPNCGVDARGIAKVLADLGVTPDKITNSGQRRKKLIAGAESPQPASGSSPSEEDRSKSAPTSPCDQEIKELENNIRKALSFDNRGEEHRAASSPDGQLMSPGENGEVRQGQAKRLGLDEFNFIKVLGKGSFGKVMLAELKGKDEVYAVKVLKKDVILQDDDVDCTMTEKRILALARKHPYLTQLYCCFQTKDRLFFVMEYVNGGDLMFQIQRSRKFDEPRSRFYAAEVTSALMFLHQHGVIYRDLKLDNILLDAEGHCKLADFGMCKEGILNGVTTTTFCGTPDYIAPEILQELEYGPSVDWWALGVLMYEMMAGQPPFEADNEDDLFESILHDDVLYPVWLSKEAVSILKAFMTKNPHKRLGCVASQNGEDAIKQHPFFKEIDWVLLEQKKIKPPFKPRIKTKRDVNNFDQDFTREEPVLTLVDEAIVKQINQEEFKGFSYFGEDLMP
The experiment in a line: Inhibition of PKCepsilon at 1 uM. An outline of the steps: as §1

The target of test [11] is AMP-activated protein kinase, AMPK (Homo sapiens) (UniProt P54646+O43741+P54619+Q9UGJ0+Q9Y478+Q13131+Q9UGI9). The experiment in a line: Inhibition of AMPK at 1 uM. It is filed as protein-complex assay. In a few lines:
as §1

Test [12] addresses Ribosomal protein S6 kinase beta-1 (Homo sapiens) (UniProt P23443). The experiment in a line: Inhibition of P70S6K at 1 uM. An outline of the steps:
as §1

For test [13], the target named is T4, Serine/threonine-protein kinase Chk1 (Homo sapiens, UniProt O14757).
T4 sequence (O14757 whole entry): T2 sequence (whole entry)
Kind of test: Inhibition of human Chk1. In a few lines:
as §3

For test [14], the target named is Protein kinase C beta type (Homo sapiens) (UniProt P05771). Kind of test: Inhibition of PKCbeta at 1 uM. An outline of the steps:
as §1

The species entered for test [15] is Homo sapiens. Kind of test: Inhibition of CAMK2 at 1 uM. An outline of the steps: as §1
The species named for test [16] is Homo sapiens. The experiment in a line: Inhibition of GSK3 at 1 uM. In a few lines:
as §1

Test [17] concerns the target Cyclin-dependent kinase 2 (Homo sapiens) (UniProt P24941). The experiment in a line: Inhibition of CDK2/cyclin A at 1 uM. In a few lines: as §1
Test [18] concerns the target Proto-oncogene tyrosine-protein kinase Src (Homo sapiens) (UniProt P12931). The experiment in a line: Inhibition of Src tyrosine kinase at 1 uM after 20 mins.
A further test deals with DU-145. The experiment in a line: Antiproliferative activity against human DU145 cells […] by microculture tetrazolium assay. It is filed as functional, cell-based. In a few lines: as §2
The target in test [19] is T1, DNA topoisomerase 1 (Homo sapiens). The experiment in a line: Inhibition of topoisomerase 1 upto 50 uM. In a few lines: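 DNA relaxation and DNA cleavage assays with topoisomerase I, run following published procedures, with compounds up to 50 µM.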
Test [20] has as its target T2, Serine/threonine-protein kinase Chk1 (Homo sapiens). Kind of test: Inhibition of Chk1 at 1 uM.
The target in test [21] is Mitogen-activated protein kinase 1 (Homo sapiens) (UniProt P28482). Kind of test: Inhibition of MAPK1 at 1 uM. An outline of the steps:
as §1

The test system of another test is L1210. Kind of test: Antiproliferative activity against mouse L1210 cells […] by microculture tetrazolium assay. It is filed as functional, cell-based. An outline of the steps:
as §2

Ribosomal protein S6 kinase beta-1 (Homo sapiens), sequence (P23443 whole entry, looked up): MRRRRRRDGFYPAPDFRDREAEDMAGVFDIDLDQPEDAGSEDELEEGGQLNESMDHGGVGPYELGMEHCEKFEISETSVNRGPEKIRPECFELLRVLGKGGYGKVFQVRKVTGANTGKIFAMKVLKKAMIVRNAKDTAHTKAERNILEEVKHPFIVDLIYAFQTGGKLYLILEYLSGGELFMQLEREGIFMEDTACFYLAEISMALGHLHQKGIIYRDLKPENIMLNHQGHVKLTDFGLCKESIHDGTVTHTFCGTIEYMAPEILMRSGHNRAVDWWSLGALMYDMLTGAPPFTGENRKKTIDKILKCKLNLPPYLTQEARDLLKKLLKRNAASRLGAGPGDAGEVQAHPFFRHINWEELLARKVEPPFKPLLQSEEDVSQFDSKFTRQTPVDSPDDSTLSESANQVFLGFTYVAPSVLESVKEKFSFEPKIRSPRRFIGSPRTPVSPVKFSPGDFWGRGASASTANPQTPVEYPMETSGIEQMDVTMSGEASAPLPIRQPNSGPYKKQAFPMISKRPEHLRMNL
Mitogen-activated protein kinase 1 (Homo sapiens), sequence (P28482 whole entry): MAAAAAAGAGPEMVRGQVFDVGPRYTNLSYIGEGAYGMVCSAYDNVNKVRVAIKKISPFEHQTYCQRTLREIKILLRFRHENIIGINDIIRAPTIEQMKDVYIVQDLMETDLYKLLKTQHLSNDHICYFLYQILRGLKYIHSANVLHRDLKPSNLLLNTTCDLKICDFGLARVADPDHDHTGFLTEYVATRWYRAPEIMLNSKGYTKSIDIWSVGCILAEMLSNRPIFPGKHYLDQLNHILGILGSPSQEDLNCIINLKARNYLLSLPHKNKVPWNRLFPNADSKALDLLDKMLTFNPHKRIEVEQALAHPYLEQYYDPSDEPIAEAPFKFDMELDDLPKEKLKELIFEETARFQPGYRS
Protein kinase C beta type (Homo sapiens), sequence (P05771 2-671 limits assumed): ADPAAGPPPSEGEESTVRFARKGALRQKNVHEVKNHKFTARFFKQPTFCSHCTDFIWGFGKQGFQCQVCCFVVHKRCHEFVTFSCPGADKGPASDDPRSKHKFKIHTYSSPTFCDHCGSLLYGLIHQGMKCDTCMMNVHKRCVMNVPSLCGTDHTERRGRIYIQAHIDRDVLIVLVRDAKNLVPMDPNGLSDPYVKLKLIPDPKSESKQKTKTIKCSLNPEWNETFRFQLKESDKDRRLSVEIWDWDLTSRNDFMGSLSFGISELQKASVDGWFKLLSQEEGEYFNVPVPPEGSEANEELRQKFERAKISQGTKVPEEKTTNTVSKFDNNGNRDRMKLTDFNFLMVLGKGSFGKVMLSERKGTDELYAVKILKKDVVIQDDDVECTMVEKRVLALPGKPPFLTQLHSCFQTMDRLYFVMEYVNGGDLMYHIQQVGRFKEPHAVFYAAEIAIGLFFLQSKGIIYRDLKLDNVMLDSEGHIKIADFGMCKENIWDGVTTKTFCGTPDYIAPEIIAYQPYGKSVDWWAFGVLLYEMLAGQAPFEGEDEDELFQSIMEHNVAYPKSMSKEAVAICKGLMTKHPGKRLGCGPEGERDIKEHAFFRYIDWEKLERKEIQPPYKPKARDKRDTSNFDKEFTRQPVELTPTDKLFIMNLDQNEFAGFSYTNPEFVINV
MAP kinase-activated protein kinase 2 (Homo sapiens), sequence (P49137 whole entry, looked up): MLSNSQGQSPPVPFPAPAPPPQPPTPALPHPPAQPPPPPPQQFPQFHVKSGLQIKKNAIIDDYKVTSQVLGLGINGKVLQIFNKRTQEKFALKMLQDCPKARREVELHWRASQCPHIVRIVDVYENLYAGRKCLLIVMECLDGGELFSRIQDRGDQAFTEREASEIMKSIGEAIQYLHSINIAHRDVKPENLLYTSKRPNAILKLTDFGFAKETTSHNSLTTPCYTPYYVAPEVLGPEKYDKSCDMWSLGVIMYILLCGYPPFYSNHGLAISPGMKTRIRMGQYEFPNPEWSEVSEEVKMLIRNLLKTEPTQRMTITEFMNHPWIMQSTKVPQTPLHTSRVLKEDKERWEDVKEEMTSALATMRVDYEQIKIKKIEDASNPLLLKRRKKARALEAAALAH
Proto-oncogene tyrosine-protein kinase Src (Homo sapiens), sequence (P12931 2-536 limits assumed): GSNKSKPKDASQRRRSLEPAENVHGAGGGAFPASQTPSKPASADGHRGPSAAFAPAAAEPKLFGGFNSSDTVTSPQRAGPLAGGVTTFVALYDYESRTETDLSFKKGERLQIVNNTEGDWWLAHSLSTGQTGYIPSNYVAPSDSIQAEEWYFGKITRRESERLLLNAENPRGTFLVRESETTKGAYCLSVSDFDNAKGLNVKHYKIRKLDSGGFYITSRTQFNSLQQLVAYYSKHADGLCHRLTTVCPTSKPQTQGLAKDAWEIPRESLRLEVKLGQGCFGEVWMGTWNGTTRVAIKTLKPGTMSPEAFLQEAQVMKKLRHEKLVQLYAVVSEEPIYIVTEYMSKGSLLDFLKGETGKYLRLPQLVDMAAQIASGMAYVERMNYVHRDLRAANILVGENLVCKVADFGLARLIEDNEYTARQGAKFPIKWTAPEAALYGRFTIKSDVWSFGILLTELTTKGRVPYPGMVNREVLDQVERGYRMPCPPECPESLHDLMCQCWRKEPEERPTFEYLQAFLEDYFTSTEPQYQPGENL
Tyrosine-protein kinase Lck (Homo sapiens), sequence (P06239 2-509 limits assumed): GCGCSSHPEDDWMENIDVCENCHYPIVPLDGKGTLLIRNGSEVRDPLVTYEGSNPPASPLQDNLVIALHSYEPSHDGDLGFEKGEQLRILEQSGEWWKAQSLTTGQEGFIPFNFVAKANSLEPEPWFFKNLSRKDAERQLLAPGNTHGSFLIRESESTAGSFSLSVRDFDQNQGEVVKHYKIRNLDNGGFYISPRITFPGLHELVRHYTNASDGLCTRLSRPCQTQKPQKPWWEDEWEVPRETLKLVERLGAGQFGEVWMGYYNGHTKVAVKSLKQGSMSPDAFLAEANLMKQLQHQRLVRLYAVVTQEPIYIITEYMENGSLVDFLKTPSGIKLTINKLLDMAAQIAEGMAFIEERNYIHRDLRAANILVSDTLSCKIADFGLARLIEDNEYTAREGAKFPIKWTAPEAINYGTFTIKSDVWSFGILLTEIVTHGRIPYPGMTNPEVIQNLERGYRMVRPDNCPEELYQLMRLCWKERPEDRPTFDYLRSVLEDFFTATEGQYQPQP

In general, IC50 refers to the concentration that inhibits the measured activity by half. A lower IC50 goes with greater potency. The inhibition is the share of the control response that was lost under treatment. Read a low inhibition as a response near the control. For the compound `O=C1NC(=O)c2c1c1c3cc(Cl)ccc3[nH]c1c1cccn21`, the % activity in the test listed under Homo sapiens [1] came out at 94%; in the test filed under Homo sapiens [2], 32%; in the test listed under Homo sapiens [4], 98%; in test [6] it was 92%; in test [8], 75%; in test [9] it was 75%. In addition, the % activity in [10] was 86%; in test [11] it was 29%; in test [12] it was 51%; in test [14], 79%; in the test listed under Homo sapiens [15], 40%; in the test listed under Homo sapiens [16], 39%. The % activity is 69% in test [17], 6% in test [20] and 98% in test [21]. The concentration for half-maximal inhibition (IC50) in the test with HT-29 came out at 30.4 µM; with A549 it was 28.9 µM; in test [13], 0.089 µM; in the test on DU-145, 27.4 µM; with L1210 it was 14.7 µM. Also, the result (in the test filed under Homo sapiens [3]; in test [5]; in test [19]) was inactive. In addition, the inhibition in [7] turned out to be 95.4%; in test [18], 22.1%.

On to `O=C1NC(=O)c2c1c1c3cc(Br)ccc3[nH]c1c1cccn21`, for which the % activity turned out to be 104% in the test filed under Homo sapiens [1]; 50% in the test filed under Homo sapiens [2]; 103% in the test filed under Homo sapiens [4]; 91% in test [6]; 99% in [8]; 85% in test [9]. The % activity in [10] was determined as 90%; in test [11], 46%; in test [12], 26%; in test [14] it was 98%; in the test filed under Homo sapiens [15] it was 55%; in the test filed under Homo sapiens [16] it was 44%. In addition, the figures for the % activity in test [17], in test [20] and in test [21] were 88%, 14% and 88%, respectively. For the same compound, the IC50 in the test on HT-29 came to 29 µM; in the test with A549, 20.9 µM; in test [13], 0.066 µM; in the test with DU-145 it was 21.7 µM; with L1210, 12.5 µM. In addition, the inhibition was found to be 87.9% in test [7] and 22.3% in test [18].
